Data published in ChEMBL document CHEMBL3867441, “Boesenberols, Pimarane Diterpenes with TRAIL-Resistance-Overcoming Activity from Boesenbergia pandurata” (J Nat Prod, 2016).
The source made the active and inactive calls. The calls are words filed in the database; no cut-off is given here.

Key:
AGS [1] = experiment: Potentiation of TRAIL-induced cytotoxicity against human AGS cells assessed as reduction in cell viability at 10 to 40 uM measured after 24 hrs by FMCA method; format: functional, cell-based
Outline: (§1)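 FMCA viability assay in TRAIL-resistant AGS cells or HEK293 cells (HEK293 in DMEM, 10% FBS, 1% penicillin-streptomycin). Cells are seeded at 6 × 10^3 per well, left 24 h at 37 °C in 5% CO2, then exposed to test sample at several doses with or without TRAIL (100 ng/mL) for 24 h. Cells are PBS-washed and given […] (10 μg/mL) in PBS for 1 h at 37 °C. Fluorescence is read at ex 485/em 538 nm. Means ± SD, n = 4; luteolin is the positive control and DMSO the negative control.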

AGS [2] = experiment: Potentiation of TRAIL-induced cytotoxicity against human AGS cells assessed as reduction in cell viability at 5 to 30 uM measured after 24 hrs by FMCA method; format: functional, cell-based; outline: as §1
AGS [3] = experiment: Potentiation of TRAIL-induced cytotoxicity against human AGS cells assessed as reduction in cell viability at 10 to 30 uM measured after 24 hrs by FMCA method; format: functional, cell-based; outline: as §1
AGS [4] = experiment: Potentiation of TRAIL-induced cytotoxicity against human AGS cells assessed as reduction in cell viability at 10 to 50 uM measured after 24 hrs by FMCA method; format: functional, cell-based; outline: as §1
AGS [5] = experiment: Potentiation of TRAIL-induced cytotoxicity against human AGS cells assessed as reduction in cell viability at 20 to 60 uM measured after 24 hrs by FMCA method; format: functional, cell-based; outline: as §1
AGS [6] = experiment: Potentiation of TRAIL-induced cytotoxicity against human AGS cells assessed as reduction in cell viability at 20 to 80 uM measured after 24 hrs by FMCA method; format: functional, cell-based; outline: as §1
AGS [7] = experiment: Potentiation of TRAIL-induced cytotoxicity in human AGS cells assessed as reduction in cell viability at 5 to 25 uM measured after 24 hrs by FMCA method; format: functional, cell-based; outline: as §1
[8] = Upregulation of cleaved caspase9 expression in human AGS cells at 8 to 24 uM measured after 24 hrs by Western blot analysis; format: functional, cell-based
Outline: (§2)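 Western blot in AGS cells. Cells are seeded for 24 h and treated with compound at the indicated concentrations for 24 h. Lysis is in Tris·HCl (20 mM, pH 7.4), NaCl 150 mM, 0.5% Triton X-100, 0.5% deoxycholate, EDTA 10 mM, orthovanadate 1 mM, NaF 0.1 mM and protease inhibitors. Proteins are run on 12.5% SDS-PAGE and transferred to PVDF, blocked in 5% milk/TBST, probed with primary and then HRP secondary antibodies, and detected by ECL. β-Actin is the internal control.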

AGS [9] = experiment: Potentiation of TRAIL-induced apoptosis in human AGS cells assessed as increase in cleaved caspase9 level at 16 uM measured after 24 hrs by Western blot analysis; format: functional
Outline: (§3)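 Western blot in AGS cells for cleaved caspases-3, -8 and -9. Cells are seeded for 24 h, then given compound at 16 μM, TRAIL (100 ng/mL), or both together for 24 h. Lysates are made in the Tris/Triton/deoxycholate lysis buffer with protease inhibitors and run on 12.5% SDS-PAGE. Proteins are transferred to PVDF, immunodetected with HRP secondary antibodies and read by ECL chemiluminescence.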

AGS [10] = experiment: Potentiation of TRAIL-induced apoptosis in human AGS cells assessed as increase in cleaved caspase8 level at 16 uM measured after 24 hrs by Western blot analysis; format: functional; outline: as §3
[11] = Upregulation of Fas protein expression in human AGS cells measured after 24 hrs by Western blot analysis; format: functional, cell-based; outline: as §2
AGS [12] = experiment: Potentiation of TRAIL-induced apoptosis in human AGS cells assessed as increase in cleaved caspase3 level at 16 uM measured after 24 hrs by Western blot analysis; format: functional; outline: as §3
[13] = Upregulation of DR5 protein expression in human AGS cells measured after 24 hrs by Western blot analysis; format: functional, cell-based; outline: as §2
[14] = Upregulation of DR4 protein expression in human AGS cells measured after 24 hrs by Western blot analysis; format: functional, cell-based; outline: as §2
[15] = Upregulation of CHOP expression in human AGS cells measured after 24 hrs by Western blot analysis; format: functional, cell-based; outline: as §2
[16] = Downregulation of Bcl2 protein expression in human AGS cells measured after 24 hrs by Western blot analysis; format: functional, cell-based; outline: as §2
[17] = Upregulation of cleaved caspase3 expression in human AGS cells at 8 to 24 uM measured after 24 hrs by Western blot analysis; format: functional, cell-based; outline: as §2
AGS [18] = experiment: Induction of apoptosis in human AGS cells assessed as cleaved caspase3 level at 16 uM measured after 24 hrs by Western blot analysis relative to control; format: functional; outline: as §3
[19] = Upregulation of Bax protein expression in human AGS cells at 8 to 24 uM measured after 24 hrs by Western blot analysis; format: functional, cell-based; outline: as §2
[20] = Downregulation of c-FLIP expression in human AGS cells at 8 to 24 uM measured after 24 hrs by Western blot analysis; format: functional, cell-based; outline: as §2
[21] = Cytotoxicity against HEK293 cells assessed as reduction in cell viability up to 30 uM measured after 24 hrs in presence of TRIAL by FMCA method; format: toxicity, cell-based; settings: human, hek293, 24 h; outline: as §1
[22] = Upregulation of cleaved caspase-8 expression in human AGS cells at 8 to 24 uM measured after 24 hrs by Western blot analysis; format: functional, cell-based; outline: as §2
[23] = Upregulation of p53 protein expression in human AGS cells measured after 24 hrs by Western blot analysis; format: functional, cell-based; outline: as §2
AGS [24] = experiment: Induction of apoptosis in human AGS cells assessed as cleaved caspase9 level at 16 uM measured after 24 hrs by Western blot analysis relative to control; format: functional; outline: as §3
AGS [25] = experiment: Induction of apoptosis in human AGS cells assessed as cleaved caspase8 level at 16 uM measured after 24 hrs by Western blot analysis relative to control; format: functional; outline: as §3
[26] = Downregulation of GSK-3beta protein expression in human AGS cells measured after 24 hrs by Western blot analysis; format: functional, cell-based; outline: as §2
AGS [27] = experiment: Potentiation of TRAIL-induced cytotoxicity against human AGS cells assessed as reduction in cell viability at 40 to 120 uM measured after 24 hrs by FMCA method; format: functional, cell-based; outline: as §1

For `C=C[C@@]1(C)CCC2=C([C@H]1OC)[C@H](OC)[C@@H](O)[C@H]1C(C)(C)CCC[C@]21C`, the Activity (AGS [1]) was “Active”.
For `C=C[C@]1(C)C=C2CC[C@H]3C(C)(C)CC[C@H](O)[C@]3(C)[C@@]2(O)CC1`, the Activity (AGS [2]) was “Active”.
With `C=C[C@]1(C)C=C2CC[C@H]3C(C)(C)C[C@H](O)[C@H](O)[C@]3(C)[C@H]2CC1` the Activity (AGS [3]) was “Active”.
For `C=C[C@]1(C)C=C2[C@H](O)[C@@H](OC(C)=O)[C@H]3C(C)(C)CCC[C@]3(C)[C@@]2(O)CC1`, the Activity (AGS [3]) was “Active”.
For `C=C[C@@]1(C)CCC2=C(C[C@@H](O)[C@H]3C(C)(C)CCC[C@]23C)[C@H]1O`, the Activity (AGS [4]) was “Active”.
In the case of `C=C[C@]1(C)C=C2[C@@H](O)C[C@H]3C(C)(C)CCC[C@]3(C)[C@@]2(O)[C@H](O)C1`, the Activity (AGS [3]) is reported as “Active”.
In the case of `C=C[C@]1(C)C=C2C[C@@H](O)[C@H]3C(C)(C)[C@H](O)C[C@H](O)[C@]3(C)[C@H]2CC1`, the Activity (AGS [4]) is reported as “Active”.
With `C=C[C@@]1(C)C=C2CC[C@H]3C(C)(C)CC[C@H](O)[C@]3(C)[C@H]2[C@H](O)C1` the Activity (AGS [3]) was “Active”.
With `C=C[C@@]1(C)CCC2=C([C@H](OC)[C@@H](O)[C@H]3C(C)(C)CCC[C@]23C)[C@@H]1OC` the Activity (AGS [3]) was “Active”.
In the case of `C=C[C@]1(C)C=C2[C@H](O)C[C@H]3C(C)(C)CC[C@H](O)[C@]3(C)[C@@]2(O)CC1`, the Activity (AGS [5]) is reported as “Active”.
For `C=C[C@]1(C)C=C2[C@H](O)[C@@H](OC(C)=O)[C@H]3C(C)(C)CC[C@H](O)[C@]3(C)[C@@]2(O)CC1`, the Activity (AGS [3]) was “Active”.
In the case of `C=C[C@@]1(C)CCC2=C(C[C@@H](O)[C@H]3C(C)(C)CC[C@H](O)[C@]23C)C1=O`, the Activity (AGS [6]) is reported as “Active”.
In the case of `C=C[C@]1(C)C=C2C[C@@H](O)[C@H]3C(C)(C)CCC(=O)[C@]3(C)[C@@]2(O)CC1`, the Activity (AGS [1]) is reported as “Active”.
In the case of `CC1=C[C@@H](O)[C@H](C(C)C)CC1=O`, the Activity (AGS [6]) is reported as “Active”.
For `C=C[C@]1(C)C=C2C[C@@H](OC(C)=O)[C@H]3C(C)(C)CCC(=O)[C@]3(C)[C@@]2(O)CC1`, the Activity (AGS [1]) was “Active”.
With `C=C[C@]1(C)C=C2C[C@@H](OC(C)=O)[C@H]3C(C)(C)CC[C@H](O)[C@]3(C)[C@@]2(O)CC1` the Activity (AGS [7]) was “Active”, the Activity [8] was “Active” and the Activity (AGS [9]) was 75%. For the same molecule, the Activity (AGS [10]) was 65%, the Activity [11] was “Dose-dependent effect” and the Activity (AGS [12]) was 68%. The Activity [13] was “Dose-dependent effect”, the Activity [14] was “Dose-dependent effect” and the Activity [15] was “Dose-dependent effect”. The Activity [16] was “Dose-dependent effect”, the Activity [17] was “Active” and the Activity (AGS [18]) was 0%. For the same molecule, the Activity [19] was “Active”, the Activity [20] was “Active” and the Activity [21] was “Non-Toxic”. For the same molecule, the Activity [22] was “Active”, the Activity [23] was “Dose-dependent effect” and the Activity (AGS [24]) was 15%. The Activity (AGS [25]) was 0% and the Activity [26] was “Dose-dependent effect”.
With `C=C[C@]1(C)C=C2C[C@@H](O)[C@H]3C(C)(C)CC[C@H](O)[C@]3(C)[C@@]2(O)CC1` the Activity (AGS [27]) was “Active”.
With `C=C[C@@]1(C)CCC2=C([C@H](O)[C@@H](O)[C@H]3C(C)(C)CCC[C@]23C)[C@@H]1OC` the Activity (AGS [5]) was “Active”.
